Where “and” joins values, the source holds several entries; their conditions need not be identical. Identical values can stand only once.

The results in this text go back to ChEMBL document CHEMBL1127301, “Carbonyl-containing bisphosphonate esters as novel antiinflammatory and antiarthritic agents” (1994).

Holding throughout (format): functional
In assay [1] the test system is Mus musculus. As to the kind of experiment: Decreased wet tissue weight of DTH-GRA from mice was determined after (sc) administration of a dose of 100 mg/kg after 9 days. Conditions: for inhibition in vivo at 100 mg/kg: Mus musculus, sc, 216 h. In a few lines: (§1)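 Groups of 10 female CF-1 mice (25 g) were sensitized sc over the inguinal node with mBSA/Freund's incomplete adjuvant/dextran. Three weeks later, two 6 mm hydroxyapatite discs soaked in mBSA (30 mg/mL) were implanted sc in the dorsum. Drug was given sc in the scruff. After 9 days, granulomas were excised and wet/dry weights compared with vehicle controls as percent inhibition.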

For assay [2], the system named is Mus musculus. As to the kind of experiment: Compound was tested for the suppression of Antigen-Induced Arthritis in mice after 28days, which were dosed 100 mg/kg subcutaneously;. Conditions: sc, 672 h, route subcutaneous. An outline of the steps:
(§2)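 mBSA-sensitized mice were boosted after 7 days and, 14 days later, challenged intraarticularly with 200 μg mBSA in saline in the left rear stifle. Drug in sterile saline was given sc in the scruff from day 0 on a 5-of-7-day regimen to day 28. H&E sagittal joint sections were graded 1–5 for inflammation, pannus, and cartilage/bone erosion; results are percent inhibition.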

In assay [3] the test system is Mus musculus. Nature of the assay: Decreased wet tissue weight of DTH-GRA from mice was determined after (sc) administration of a dose of 10 mg/kg after 9 days. An outline of the steps: as §1
The subject of assay [4] is Mus musculus. Nature of the assay: Decreased dry tissue weight of DTH-GRA from mice was determined after (sc) administration of a dose of 10 mg/kg after 9 days. In a few lines:
as §1

In assay [5] the test system is Mus musculus. As to the kind of experiment: Compound was tested for the suppression of Antigen-Induced Arthritis in mice after 28 days, which were dosed 10 mg/kg subcutaneously. Conditions: sc, 672 h, route subcutaneous. In a few lines:
as §2

The test system of assay [6] is Mus musculus. As to the kind of experiment: Compound was tested for the suppression of Antigen-Induced Arthritis in mice after 28days, at a dose of 10 mg/kg administered subcutaneously. Conditions: sc, 672 h, route subcutaneous. An outline of the steps:
as §2

For assay [7], the system named is Mus musculus. Nature of the assay: Compound was tested for the suppression of Antigen-Induced Arthritis in mice after 28 days, at a dose of 50 mg/kg administered subcutaneously. Conditions: sc, 672 h, route subcutaneous. In a few lines:
as §2

In assay [8] the test system is Mus musculus. As to the kind of experiment: Compound was tested for the suppression of Antigen-Induced Arthritis in mice after 28 days, at a dose of 25 mg/kg administered subcutaneously. Conditions: sc, 672 h, route subcutaneous. An outline of the steps:
as §2

The test system of assay [9] is Mus musculus. As to the kind of experiment: Compound was tested for the suppression of Antigen-Induced Arthritis in mice after 28days, which were dosed 100 mg/kg subcutaneously. Conditions: sc, 672 h, route subcutaneous. In a few lines:
as §2

Assay [10] has as its system Mus musculus. Nature of the assay: Decreased dry tissue weight of DTH-GRA from mice was determined after (sc) administration of a dose of 100 mg/kg after 9 days. Conditions: 216 h. An outline of the steps:
as §1

Assay [11] relates to Mus musculus. As to the kind of experiment: Compound was tested for the suppression of Antigen-Induced Arthritis in mice after 28days, at a dose of 100 mg/kg administered subcutaneously. Conditions: sc, 672 h, route subcutaneous. In a few lines:
as §2

Assay [12] has as its system Mus musculus. Nature of the assay: Compound was tested for the suppression of Antigen-Induced Arthritis in mice after 28days, at a dose of 100 mg/kg administered subcutaneously; p<0.001. Conditions: sc, 672 h, route subcutaneous. In a few lines: as §2
In assay [13] the test system is Mus musculus. As to the kind of experiment: Decreased wet tissue weight of DTH-GRA from mice was determined after (sc) administration of a dose of 25 mg/kg. In a few lines:
(§3)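 Groups of 10 female CF-1 mice (25 g) sensitized sc over the inguinal lymph node with mBSA emulsion (saline, Freund's incomplete adjuvant, dextran). Three weeks later, two hydroxyapatite discs (6 mm) soaked in mBSA (30 mg/mL saline) implanted sc bilaterally in the dorsum. Compound given sc in scruff of neck in saline vehicle. Granulomas excised after 9 days; wet and dry weights expressed as percent inhibition versus vehicle-dosed controls.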

Assay [14] has as its system Mus musculus. As to the kind of experiment: Decreased dry tissue weight of DTH-GRA from mice was determined after (sc) administration of a dose of 50 mg/kg. In a few lines:
as §3

For assay [15], the system named is Mus musculus. As to the kind of experiment: Decreased wet tissue weight of DTH-GRA from mice was determined after (sc) administration of a dose of 200 mg/kg. In a few lines:
as §3

Assay [16] has as its system Mus musculus. Nature of the assay: Decreased wet tissue weight of DTH-GRA from mice was determined after (sc) administration of a dose of 50 mg/kg. An outline of the steps:
as §3

In assay [17] the test system is Mus musculus. Nature of the assay: Decreased wet tissue weight of DTH-GRA from mice was determined after (sc) administration of a dose of 100 mg/kg. In a few lines:
as §3

In assay [18] the test system is Mus musculus. Nature of the assay: Decreased dry tissue weight of DTH-GRA from mice was determined after (sc) administration of a dose of 200 mg/kg. An outline of the steps:
as §3

For assay [19], the system named is Mus musculus. Nature of the assay: Decreased dry tissue weight of DTH-GRA from mice was determined after (sc) administration of a dose of 25 mg/kg. In a few lines:
as §3

The test system of assay [20] is Mus musculus. As to the kind of experiment: Decreased dry tissue weight of DTH-GRA from mice was determined after (sc) administration of a dose of 100 mg/kg. In a few lines: as §3

On to `CCOP(=O)(OCC)C(C[C@@H]1C(=O)c2ccccc2O[C@H]1c1ccccc1)P(=O)(OCC)OCC`, for which, in the assay with Mus musculus [1], the inhibition in vivo at 100 mg/kg was determined as 67%.
Still for that read-out and setting: the result for `CCOP(=O)(OCC)C(C[C@H]1C(=O)c2ccccc2O[C@H]1c1ccccc1)P(=O)(OCC)OCC` reads 0%; that for `CCOP(=O)(OCC)C(CC1COc2ccccc2C1=O)P(=O)(OCC)OCC` (centres undefined), 67%; that for `CCOP(=O)(OCC)C(CC1Sc2ccccc2C1=O)P(=O)(OCC)OCC` (centres undefined), 27%.
On to `CCOP(=O)(OCC)C(CC1CCCC(C)C1=O)P(=O)(OCC)OCC` (centres undefined), for which the inhibition in vivo at 100 mg/kg was 46% with Mus musculus [2] and 25% in the assay on Mus musculus [1].
Consider `CCOC(=O)C(CC(P(=O)(OCC)OCC)P(=O)(OCC)OCC)C(=O)c1ccccc1` (centres undefined), for which 100 mg/kg produced 77% inhibition in vivo with Mus musculus [1].
On the same count and under the same terms, the result for `CCOP(=O)(OCC)C(CC1C(=O)c2ccccc2SC1C)P(=O)(OCC)OCC` (centres undefined) reads 33%.
Turning to `CCOP(=O)(OCC)C(CC(=O)C(=O)c1ccccc1)P(=O)(OCC)OCC`, the Inhibition with Mus musculus [3] is 56% and 49% and 43% and 28%; in the assay with Mus musculus [4], 45% and 54% and 49% and 38% and 27%. The compound also showed an inhibition in vivo at 100 mg/kg with Mus musculus [1] of 49%. Moreover, the inhibition in vivo at 10 mg/kg in the assay with Mus musculus [5] stood at 12%.
Turning to `CCOP(=O)(OCC)C(CC(C#N)c1ccccn1)P(=O)(OCC)OCC` (centres undefined), the inhibition in vivo at 10 mg/kg in the assay with Mus musculus [6] amounted to 2%.
On to `CCOP(=O)(OCC)C(CC(C(=O)c1ccc(OC)cc1)c1ccccn1)P(=O)(OCC)OCC` (centres undefined), for which testing at 100 mg/kg in the assay on Mus musculus [1] gave an inhibition in vivo of 34%.
For `CCOP(=O)(OCC)C(CC(C(=O)c1ccccc1)c1ccccc1)P(=O)(OCC)OCC` (centres undefined), the Inhibition was 57% and 48% and 38% in the assay on Mus musculus [4]; 51% and 44% and 35% in the assay on Mus musculus [1] (100 mg/kg). Moreover, in the assay with Mus musculus [7], the inhibition in vivo at 50 mg/kg was found to be 53%. This compound yielded an inhibition in vivo at 25 mg/kg in the assay on Mus musculus [8] of 55%. In addition, the inhibition in vivo at 100 mg/kg in the assay with Mus musculus [1] worked out at 48%; with Mus musculus [9], 52%.
As to `CCOP(=O)(OCC)C(CC1Cc2ccccc2C1=O)P(=O)(OCC)OCC` (centres undefined), the inhibition in vivo at 100 mg/kg with Mus musculus [1] stood at 0%.
In the case of `CCOP(=O)(OCC)C(CC1C(=O)c2ccccc2OC1c1ccccc1)P(=O)(OCC)OCC` (centres undefined), the inhibition in vivo at 100 mg/kg with Mus musculus [10] was determined as 47%; in the assay on Mus musculus [1], 46%; in the assay on Mus musculus [9] it was 21%.
Take `CCOP(=O)(OCC)C(CC1CSc2ccc(C)cc2C1=O)P(=O)(OCC)OCC` (centres undefined): the inhibition in vivo at 100 mg/kg in the assay on Mus musculus [11] stood at 21%; in the assay with Mus musculus [1], 28%.
Compound `CCOP(=O)(OCC)C1(P(=O)(OCC)OCC)CC(C(=O)c2ccccc2)=NN1` had an inhibition in vivo at 100 mg/kg with Mus musculus [1] of 31%.
The same measure, in the same setting: the figure for `CCOP(=O)(OCC)C(CC(C#N)c1cccs1)P(=O)(OCC)OCC` (centres undefined) is 40%.
For the compound `CCOP(=O)(OCC)C(CC(C(=O)OC)c1ccccc1)P(=O)(OCC)OCC` (centres undefined), the inhibition in vivo at 100 mg/kg worked out at 38% in the assay with Mus musculus [12] and 8% with Mus musculus [1].
Take `CCOP(=O)(OCC)C(CC(C(=O)OC)c1ccccc1O)P(=O)(OCC)OCC` (centres undefined): in the assay on Mus musculus [1], at 100 mg/kg the inhibition in vivo was 5%.
As for `CCOP(=O)(OCC)C(CC1CCCC(c2ccccc2)C1=O)P(=O)(OCC)OCC` (centres undefined), testing at 100 mg/kg with Mus musculus [1] gave an inhibition in vivo of 50%.
`O=P(O)(O)C(Cl)(Cl)P(=O)(O)O` [CLODRONIC ACID]: the inhibition in vivo at 100 mg/kg stood at 50% in the assay on Mus musculus [10], 61% with Mus musculus [17], 45% in the assay on Mus musculus [1] and 63% in the assay on Mus musculus [20]. For the same compound, the inhibition in vivo at 25 mg/kg with Mus musculus [13] and in the assay with Mus musculus [19] was 45% in each case. Also, the inhibition in vivo at 50 mg/kg in the assay on Mus musculus [14] was 47%; with Mus musculus [16], 48%. In addition, the inhibition in vivo at 200 mg/kg in the assay with Mus musculus [15] worked out at 55%; with Mus musculus [18], 59%.
On to `CCOP(=O)(OCC)C(CC(C#N)c1cccc2ccccc12)P(=O)(OCC)OCC` (centres undefined), for which the inhibition in vivo at 100 mg/kg in the assay on Mus musculus [1] worked out at 0%.
As for `CCOP(=O)(OCC)C(CC(C(=O)Nc1ccccc1)C(=O)c1ccccc1)P(=O)(OCC)OCC` (centres undefined), at 100 mg/kg the inhibition in vivo in the assay with Mus musculus [1] was 3%.

Usually inhibition in vivo stands for the percentage by which the read-out fell short of the control. The Inhibition is the relative decrease from the control value, in per cent. Higher therefore signals strong suppression.
